In brackets after ≈: the same amount, converted by molar mass.
What was measured:
Type in all cases: functional
[1] = tested on: Enterococcus faecalis; test: Antibacterial activity against Enterococcus faecalis 09-2 after 18 hrs by two fold serial dilution method; conditions: 09-2, 18 h
Summary of the method: (§1)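 Agar two-fold serial dilution in melted Mueller-Hinton agar, final concentrations 128 down to 0.008 μg/mL. Plates inoculated with 10⁴ cfu and incubated at 35 °C for 18 h. MIC taken as the lowest concentration giving no visible growth on the plate.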

[2] = tested on: Escherichia coli; test: Antibacterial activity against Escherichia coli 09-1 after 18 hrs by two fold serial dilution method; conditions: 09-1, 18 h; summary of the method: as §1
[3] = tested on: Staphylococcus aureus; test: Antibacterial activity against methicillin-resistant Staphylococcus aureus 10-3 after 18 hrs by two fold serial dilution method; conditions: 10-3, 18 h
Summary of the method: (§2)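 Agar two-fold serial dilution in melted Mueller-Hinton agar, 128 to 0.008 μg/mL. Plates inoculated with 10⁴ cfu, incubated 35 °C for 18 h. MIC taken as lowest concentration giving no visible growth on the plate.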

[4] = tested on: Enterococcus faecium; test: Antibacterial activity against Enterococcus faecium 09-5 after 18 hrs by two fold serial dilution method; conditions: 09-5, 18 h; summary of the method: as §1
[5] = tested on: Escherichia coli; test: Antibacterial activity against Escherichia coli 10-3 after 18 hrs by two fold serial dilution method; conditions: 10-3, 18 h; summary of the method: as §1
[6] = tested on: Klebsiella pneumoniae; test: Antibacterial activity against Klebsiella pneumoniae 10-1 after 18 hrs by two fold serial dilution method; conditions: 10-1, 18 h; summary of the method: as §1
[7] = tested on: Enterococcus faecalis; test: Antibacterial activity against Enterococcus faecalis 09-1 after 18 hrs by two fold serial dilution method; conditions: 09-1, 18 h; summary of the method: as §1
[8] = tested on: Streptococcus pneumoniae; test: Antibacterial activity against Streptococcus pneumoniae 10-1 after 18 hrs by two fold serial dilution method; conditions: 10-1, 18 h; summary of the method: as §1
[9] = tested on: Staphylococcus aureus; test: Antibacterial activity against methicillin-sensitive Staphylococcus aureus 10-6 after 18 hrs by two fold serial dilution method; conditions: 10-6, 18 h; summary of the method: as §1
[10] = tested on: Pseudomonas aeruginosa; test: Antibacterial activity against Pseudomonas aeruginosa 10-2 after 18 hrs by two fold serial dilution method; conditions: 10-2, 18 h; summary of the method: as §1
[11] = tested on: Staphylococcus epidermidis; test: Antibacterial activity against methicillin-resistant Staphylococcus epidermidis 10-2 after 18 hrs by two fold serial dilution method; conditions: 10-2, 18 h; summary of the method: as §2
[12] = tested on: Enterococcus faecium; test: Antibacterial activity against Enterococcus faecium 09-6 after 18 hrs by two fold serial dilution method; conditions: 09-6, 18 h; summary of the method: as §1
[13] = tested on: Staphylococcus aureus; test: Antibacterial activity against methicillin-sensitive Staphylococcus aureus 10-2 after 18 hrs by two fold serial dilution method; conditions: 10-2, 18 h; summary of the method: as §1
[14] = tested on: Enterococcus faecium; test: Antibacterial activity against Enterococcus faecium 09-3 after 18 hrs by two fold serial dilution method; conditions: 09-3, 18 h; summary of the method: as §1
[15] = tested on: Staphylococcus aureus; test: Antibacterial activity against methicillin-sensitive Staphylococcus aureus 10-4 after 18 hrs by two fold serial dilution method; conditions: 10-4, 18 h; summary of the method: as §1
[16] = tested on: Staphylococcus aureus; test: Antibacterial activity against methicillin-resistant Staphylococcus aureus 10-4 after 18 hrs by two fold serial dilution method; conditions: 10-4, 18 h; summary of the method: as §2
[17] = tested on: Escherichia coli; test: Antibacterial activity against Escherichia coli ATCC 25922 after 18 hrs by two fold serial dilution method; conditions: ATCC 25922, 18 h; summary of the method: as §1
[18] = tested on: Pseudomonas aeruginosa; test: Antibacterial activity against Pseudomonas aeruginosa 10-3 after 18 hrs by two fold serial dilution method; conditions: 10-3, 18 h; summary of the method: as §1
[19] = tested on: Staphylococcus aureus; test: Antibacterial activity against methicillin-sensitive Staphylococcus aureus 10-5 after 18 hrs by two fold serial dilution method; conditions: 10-5, 18 h; summary of the method: as §1
[20] = tested on: Klebsiella pneumoniae; test: Antibacterial activity against Klebsiella pneumoniae 09-2 after 18 hrs by two fold serial dilution method; conditions: 09-2, 18 h; summary of the method: as §1
[21] = tested on: Staphylococcus aureus; test: Antibacterial activity against Staphylococcus aureus ATCC 25923 after 18 hrs by two fold serial dilution method; conditions: ATCC 25923, 18 h; summary of the method: as §1
[22] = tested on: Staphylococcus epidermidis; test: Antibacterial activity against methicillin-resistant Staphylococcus epidermidis 10-1 after 18 hrs by two fold serial dilution method; conditions: 10-1, 18 h; summary of the method: as §2
[23] = tested on: Staphylococcus aureus; test: Antibacterial activity against methicillin-resistant Staphylococcus aureus 10-2 after 18 hrs by two fold serial dilution method; conditions: 10-2, 18 h; summary of the method: as §2
[24] = tested on: Pseudomonas aeruginosa; test: Antibacterial activity against Pseudomonas aeruginosa 10-1 after 18 hrs by two fold serial dilution method; conditions: 10-1, 18 h; summary of the method: as §1
[25] = tested on: Escherichia coli; test: Antibacterial activity against Escherichia coli 10-1 after 18 hrs by two fold serial dilution method; conditions: 10-1, 18 h; summary of the method: as §1
[26] = tested on: Pseudomonas aeruginosa; test: Antibacterial activity against Pseudomonas aeruginosa ATCC 27853 after 18 hrs by two fold serial dilution method; conditions: ATCC 27853, 18 h; summary of the method: as §1
[27] = tested on: Enterococcus faecium; test: Antibacterial activity against Enterococcus faecium 09-2 after 18 hrs by two fold serial dilution method; conditions: 09-2, 18 h; summary of the method: as §1
[28] = tested on: Klebsiella pneumoniae; test: Antibacterial activity against Klebsiella pneumoniae 10-3 after 18 hrs by two fold serial dilution method; conditions: 10-3, 18 h; summary of the method: as §1
[29] = tested on: Staphylococcus aureus; test: Antibacterial activity against methicillin-resistant Staphylococcus aureus 10-1 after 18 hrs by two fold serial dilution method; conditions: 10-1, 18 h; summary of the method: as §2
[30] = tested on: Escherichia coli; test: Antibacterial activity against Escherichia coli 09-2 after 18 hrs by two fold serial dilution method; conditions: 09-2, 18 h; summary of the method: as §1
[31] = tested on: Staphylococcus epidermidis; test: Antibacterial activity against methicillin-sensitive Staphylococcus epidermidis 10-2 after 18 hrs by two fold serial dilution method; conditions: 10-2, 18 h; summary of the method: as §1
[32] = tested on: Enterococcus faecium; test: Antibacterial activity against Enterococcus faecium 09-4 after 18 hrs by two fold serial dilution method; conditions: 09-4, 18 h; summary of the method: as §1
[33] = tested on: Staphylococcus epidermidis; test: Antibacterial activity against methicillin-sensitive Staphylococcus epidermidis 10-1 after 18 hrs by two fold serial dilution method; conditions: 10-1, 18 h; summary of the method: as §1
[34] = tested on: Escherichia coli; test: Antibacterial activity against Escherichia coli 10-2 after 18 hrs by two fold serial dilution method; conditions: 10-2, 18 h; summary of the method: as §1
[35] = tested on: Staphylococcus aureus; test: Antibacterial activity against methicillin-sensitive Staphylococcus aureus 10-1 after 18 hrs by two fold serial dilution method; conditions: 10-1, 18 h; summary of the method: as §1
[36] = tested on: Staphylococcus aureus; test: Antibacterial activity against methicillin-sensitive Staphylococcus aureus 10-3 after 18 hrs by two fold serial dilution method; conditions: 10-3, 18 h; summary of the method: as §1
[37] = tested on: Enterococcus faecium; test: Antibacterial activity against Enterococcus faecium 09-1 after 18 hrs by two fold serial dilution method; conditions: 09-1, 18 h; summary of the method: as §1
[38] = tested on: Escherichia coli; test: Antibacterial activity against Escherichia coli 09-3 after 18 hrs by two fold serial dilution method; conditions: 09-3, 18 h; summary of the method: as §1

`CC1(CN)CN(c2ccc3c(=O)c(C(=O)O)cn(C4CC4)c3n2)C/C1=N\OCF` (racemic) was tested, and the MIC [1] was 0.015 µg/mL (≈ 0.0372 µM), the MIC [2] was greater than 128 µg/mL and the MIC [3] was 128 µg/mL (≈ 317 µM). The MIC [4] was 32 µg/mL (≈ 79.3 µM), the MIC [5] was 128 µg/mL (≈ 317 µM) and the MIC [6] was 0.25 µg/mL (≈ 0.62 µM). For the same compound, the MIC [7] was 32 µg/mL (≈ 79.3 µM), the MIC [8] was 0.015 µg/mL (≈ 0.0372 µM) and the MIC [9] was 0.03 µg/mL (≈ 0.0744 µM). It also gave an MIC [10] of 64 µg/mL (≈ 159 µM), an MIC [11] of 8 µg/mL (≈ 19.8 µM) and an MIC [12] of 0.5 µg/mL (≈ 1.24 µM). The MIC [13] was 32 µg/mL (≈ 79.3 µM), the MIC [14] was 2 µg/mL (≈ 4.96 µM) and the MIC [15] was 0.015 µg/mL (≈ 0.0372 µM). The MIC [16] was 128 µg/mL (≈ 317 µM), the MIC [17] was 0.015 µg/mL (≈ 0.0372 µM) and the MIC [18] was 8 µg/mL (≈ 19.8 µM). For the same compound, the MIC [19] was 0.03 µg/mL (≈ 0.0744 µM), the MIC [20] was greater than 128 µg/mL and the MIC [21] was 0.03 µg/mL (≈ 0.0744 µM). It also gave an MIC [22] of 4 µg/mL (≈ 9.92 µM), an MIC [23] of 8 µg/mL (≈ 19.8 µM) and an MIC [24] of 0.5 µg/mL (≈ 1.24 µM). For the same compound, the MIC [25] was greater than 128 µg/mL, the MIC [26] was 1 µg/mL (≈ 2.48 µM) and the MIC [27] was 32 µg/mL (≈ 79.3 µM). It also gave an MIC [28] of 2 µg/mL (≈ 4.96 µM), an MIC [29] of 128 µg/mL (≈ 317 µM) and an MIC [30] greater than 128 µg/mL. For the same compound, the MIC [31] was 64 µg/mL (≈ 159 µM), the MIC [32] was 0.5 µg/mL (≈ 1.24 µM) and the MIC [33] was 4 µg/mL (≈ 9.92 µM). It also gave an MIC [34] of 1 µg/mL (≈ 2.48 µM), an MIC [35] of 0.5 µg/mL (≈ 1.24 µM) and an MIC [36] of 0.015 µg/mL (≈ 0.0372 µM). The MIC [37] was 32 µg/mL (≈ 79.3 µM) and the MIC [38] was greater than 128 µg/mL.
